Source: ChEMBL document CHEMBL1151434 (Antimicrob Agents Chemother, 2007)
Values after ≈ are worked out from the molar mass of the structure shown.

Assays:
[1] = test system: Chlamydia trachomatis; experiment: Antibacterial activity against azithromycin-tolerant 0.01 MOI Chlamydia trachomatis L2AZM#23 harboring mutation in bacterial ribosomal protein L4 infected in mouse L2 cells treated 2 hrs after infection measured on day 7 by plaque assay; type: functional
Outline: (§1)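 Susceptibility measured in a plaque assay on confluent mouse fibroblast L2 cell monolayers in 60-mm dishes. The inoculum was 10^5 chlamydial PFU, equal to an MOI of 0.01. MIC was taken as the drug concentration that inhibited development of these 10^5 PFU.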

[2] = Biodistribution in healthy human epithelial lining fluid assessed as drug accumulation at 500 mg; type: ADME, organism-based; details: in vivo
[3] = test system: Chlamydia trachomatis; experiment: Antibacterial activity against 0.01 MOI wild type Chlamydia trachomatis L2/LGV/434/Bu infected in mouse L2 cells treated 2 hrs after infection measured on day 7 by plaque assay; type: functional; outline: as §1
[4] = test system: Chlamydia psittaci 6BC; experiment: Antibacterial activity against 0.01 MOI wild type Chlamydia psittaci 6BC BCRB infected in mouse L2 cells treated 2 hrs after infection measured on day 7 by plaque assay; type: functional; outline: as §1
[5] = test system: Chlamydia trachomatis; experiment: Antibacterial activity against azithromycin-tolerant 0.01 MOI Chlamydia trachomatis L2AZM#31 harboring mutation in bacterial ribosomal protein L4 infected in mouse L2 cells treated 2 hrs after infection measured on day 7 by plaque assay; type: functional; outline: as §1

| Compound | MIC [1] [µg/mL] | Drug uptake [2] [µg/mL] | MIC [3] [µg/mL] | MIC [4] [µg/mL] | MIC [5] [µg/mL] |
| --- | --- | --- | --- | --- | --- |
| CC[C@H]1OC(=O)[C@H](C)[C@@H](O[C@H]2C[C@@](C)(OC)[C@@H](O)[C@H](C)O2)[C@H](C)[C@@H](O[C@@H]2O[C@H](C)C[C@H](N(C)C)[C@H]2O)[C@](C)(O)C[C@@H](C)CN(C)[C@H](C)[C@@H](O)[C@]1(C)O [AZITHROMYCIN] | 0.8 (≈ 1.07 µM) | 2 | 0.1 (≈ 0.134 µM) | 0.1 (≈ 0.134 µM) | 0.8 (≈ 1.07 µM) |
| O=C(N[C@H](CO)[C@H](O)c1ccc([N+](=O)[O-])cc1)C(Cl)Cl [CHLORAMPHENICOL] | 0.4 (≈ 1.24 µM) |  | 0.4 (≈ 1.24 µM) |  | 0.4 (≈ 1.24 µM) |
| CCC[C@@H]1C[C@@H](C(=O)N[C@@H]([C@H]2O[C@H](SC)[C@H](O)[C@@H](O)[C@H]2O)[C@H](C)Cl)N(C)C1 [CLINDAMYCIN] | 0.5 (≈ 1.18 µM) |  | 0.125 (≈ 0.294 µM) | 0.4 (≈ 0.941 µM) | 0.5 (≈ 1.18 µM) |
| CC[C@H]1OC(=O)[C@H](C)[C@@H](O[C@H]2C[C@@](C)(OC)[C@@H](O)[C@H](C)O2)[C@H](C)[C@@H](O[C@@H]2O[C@H](C)C[C@H](N(C)C)[C@H]2O)[C@](C)(O)C[C@@H](C)C(=O)[C@H](C)[C@@H](O)[C@]1(C)O [ERYTHROMYCIN] | 0.8 (≈ 1.09 µM) |  | 0.2 (≈ 0.273 µM) | 0.2 (≈ 0.273 µM) | 0.8 (≈ 1.09 µM) |
| CO[C@@H]1[C@@H](O[C@@H]2O[C@H](C)[C@@H](O[C@H]3C[C@@](C)(O)[C@@H](OC(=O)CC(C)C)[C@H](C)O3)[C@H](N(C)C)[C@H]2O)[C@@H](CC=O)C[C@@H](C)[C@@H](O)/C=C/C=C/C[C@@H](C)OC(=O)C[C@H]1OC(C)=O [JOSAMYCIN] | 0.2 (≈ 0.242 µM) |  | 0.05 (≈ 0.0604 µM) | 0.05 (≈ 0.0604 µM) | 0.2 (≈ 0.242 µM) |
| SPIRAMYCIN | 4 |  | 0.8 | 1 | 4 |
